From ChEMBL document CHEMBL5653631, “A Potent and Selective ULK1 Inhibitor Suppresses Autophagy and Sensitizes Cancer Cells to Nutrient Stress” (iScience, 2018)

Columns and labels:
[1] = target: Calcium/calmodulin-dependent protein kinase type 1G (Homo sapiens) (UniProt Q96NX5); test: Inhibition of human recombinant CaMK1g at 40 nM in presence of ATP by radiometric assay relative to control
[2] = target: Tyrosine-protein kinase HCK (Homo sapiens) (UniProt P08631); test: Inhibition of human recombinant HCK at 40 nM in presence of ATP by radiometric assay relative to control
[3] = target: Myosin light chain kinase, smooth muscle (Homo sapiens) (UniProt Q15746); test: Inhibition of human recombinant smMLCK at 40 nM related to control ULK1
[4] = target: MAP kinase-activated protein kinase 2 (Homo sapiens) (UniProt P49137); test: Inhibition of human recombinant MAPKAPK2 at 40 nM related to control ULK1
[5] = target: Ribosomal protein S6 kinase alpha-4 (Homo sapiens) (UniProt O75676); test: Inhibition of human recombinant MSK2 at 40 nM related to control ULK1
[6] = target: Interferon-induced, double-stranded RNA-activated protein kinase (Homo sapiens) (UniProt P19525); test: Inhibition of human recombinant PKR at 40 nM related to control ULK1
[7] = target: 5'-AMP-activated protein kinase catalytic subunit alpha-1 (Homo sapiens) (UniProt Q13131); test: Inhibition of human recombinant AMPKa1 at 40 nM related to control ULK1
Procedure, shortened: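 Radiometric activity assays in a panel of 327 human recombinant kinases, each run in duplicate at one inhibitor concentration. Activity remaining is expressed as percent of vehicle control, and percent inhibition is calculated as 100% minus percent activity remaining.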

[8] = target: T1, NUAK family SNF1-like kinase 1 (Homo sapiens) (UniProt O60285); test: Inhibition of human recombinant NuaK1 at 40 nM in presence of ATP by radiometric assay relative to control
T1 sequence (whole entry): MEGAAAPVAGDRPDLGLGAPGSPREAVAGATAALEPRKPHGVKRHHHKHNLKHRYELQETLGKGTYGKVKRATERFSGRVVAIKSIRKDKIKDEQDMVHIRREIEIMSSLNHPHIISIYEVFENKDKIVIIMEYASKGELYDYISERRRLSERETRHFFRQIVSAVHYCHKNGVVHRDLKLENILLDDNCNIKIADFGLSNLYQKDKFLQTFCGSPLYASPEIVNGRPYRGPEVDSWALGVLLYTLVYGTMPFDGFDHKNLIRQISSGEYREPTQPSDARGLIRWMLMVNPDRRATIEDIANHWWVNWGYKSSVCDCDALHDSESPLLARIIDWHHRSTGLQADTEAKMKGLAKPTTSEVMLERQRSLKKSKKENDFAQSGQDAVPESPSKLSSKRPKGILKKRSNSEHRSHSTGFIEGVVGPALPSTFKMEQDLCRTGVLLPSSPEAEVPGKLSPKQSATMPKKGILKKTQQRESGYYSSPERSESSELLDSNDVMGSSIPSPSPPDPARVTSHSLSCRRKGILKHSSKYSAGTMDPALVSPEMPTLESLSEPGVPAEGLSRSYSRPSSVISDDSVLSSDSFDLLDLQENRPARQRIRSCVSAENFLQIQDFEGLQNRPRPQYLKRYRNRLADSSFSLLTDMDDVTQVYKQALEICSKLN

[9] = target: Tau-tubulin kinase 2 (Homo sapiens) (UniProt Q6IQ55); test: Inhibition of human recombinant TTBK2 at 500 nM related to control ULK1
[10] = target: Tyrosine-protein kinase JAK1 (Homo sapiens) (UniProt P23458); test: Inhibition of human recombinant JAK1 at 500 nM in presence of ATP by radiometric assay relative to control
[11] = target: Dual specificity mitogen-activated protein kinase kinase 2 (Homo sapiens) (UniProt P36507); test: Inhibition of human recombinant MAP2K2 at 15 nM in presence of ATP by radiometric assay relative to control
[12] = target: Mitogen-activated protein kinase kinase kinase 10 (Homo sapiens) (UniProt Q02779); test: Inhibition of human recombinant MLK2 at 15 nM related to control ULK1
[13] = target: Serine/threonine-protein kinase 38-like (Homo sapiens) (UniProt Q9Y2H1); test: Inhibition of human recombinant NDR2 at 15 nM related to control ULK1
[14] = target: 3-phosphoinositide-dependent protein kinase 1 (Homo sapiens) (UniProt O15530); test: Inhibition of human recombinant PDK1 at 15 nM related to control ULK1
[15] = target: Tyrosine-protein kinase CSK (Homo sapiens) (UniProt P41240); test: Inhibition of human recombinant CSK at 15 nM in presence of ATP by radiometric assay relative to control
[16] = target: T2, Muscle, skeletal receptor tyrosine-protein kinase (Homo sapiens) (UniProt O15146); test: Inhibition of human recombinant MUSK at 15 nM in presence of ATP by radiometric assay relative to control
T2 sequence (whole entry): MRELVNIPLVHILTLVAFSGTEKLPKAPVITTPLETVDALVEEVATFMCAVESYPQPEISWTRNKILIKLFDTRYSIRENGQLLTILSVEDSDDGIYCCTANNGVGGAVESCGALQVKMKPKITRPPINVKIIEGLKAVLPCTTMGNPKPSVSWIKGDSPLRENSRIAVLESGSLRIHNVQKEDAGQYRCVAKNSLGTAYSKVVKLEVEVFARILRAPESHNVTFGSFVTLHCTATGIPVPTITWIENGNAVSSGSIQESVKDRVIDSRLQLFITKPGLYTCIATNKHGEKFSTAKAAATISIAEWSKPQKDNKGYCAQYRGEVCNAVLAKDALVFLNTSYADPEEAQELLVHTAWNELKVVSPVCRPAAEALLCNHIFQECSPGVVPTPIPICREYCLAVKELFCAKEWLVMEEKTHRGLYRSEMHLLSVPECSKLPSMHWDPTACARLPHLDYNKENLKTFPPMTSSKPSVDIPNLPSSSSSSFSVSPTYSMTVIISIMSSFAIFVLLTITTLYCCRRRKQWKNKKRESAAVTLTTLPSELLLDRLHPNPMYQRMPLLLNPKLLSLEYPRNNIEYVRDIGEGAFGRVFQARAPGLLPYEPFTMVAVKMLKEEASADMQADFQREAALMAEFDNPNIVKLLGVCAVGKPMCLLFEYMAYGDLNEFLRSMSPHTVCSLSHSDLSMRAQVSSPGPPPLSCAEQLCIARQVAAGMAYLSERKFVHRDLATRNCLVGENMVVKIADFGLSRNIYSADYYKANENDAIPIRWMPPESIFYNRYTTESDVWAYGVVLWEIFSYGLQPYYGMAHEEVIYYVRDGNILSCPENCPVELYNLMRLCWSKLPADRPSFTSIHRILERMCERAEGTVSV

Sequence of Calcium/calmodulin-dependent protein kinase type 1G (Homo sapiens) (Q96NX5 whole entry): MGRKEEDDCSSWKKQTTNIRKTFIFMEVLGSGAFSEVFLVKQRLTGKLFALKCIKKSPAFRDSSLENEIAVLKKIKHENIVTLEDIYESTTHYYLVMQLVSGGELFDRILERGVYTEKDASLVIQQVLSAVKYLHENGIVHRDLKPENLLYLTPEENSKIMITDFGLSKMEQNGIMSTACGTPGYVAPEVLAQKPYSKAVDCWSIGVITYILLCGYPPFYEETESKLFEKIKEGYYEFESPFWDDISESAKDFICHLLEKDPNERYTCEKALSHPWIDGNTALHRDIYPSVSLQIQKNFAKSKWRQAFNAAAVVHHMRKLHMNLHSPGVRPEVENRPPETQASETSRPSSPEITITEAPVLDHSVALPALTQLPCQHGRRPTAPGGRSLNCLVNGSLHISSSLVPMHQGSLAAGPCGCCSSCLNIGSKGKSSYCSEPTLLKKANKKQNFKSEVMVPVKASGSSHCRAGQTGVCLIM
Sequence of Interferon-induced, double-stranded RNA-activated protein kinase (Homo sapiens) (P19525 whole entry): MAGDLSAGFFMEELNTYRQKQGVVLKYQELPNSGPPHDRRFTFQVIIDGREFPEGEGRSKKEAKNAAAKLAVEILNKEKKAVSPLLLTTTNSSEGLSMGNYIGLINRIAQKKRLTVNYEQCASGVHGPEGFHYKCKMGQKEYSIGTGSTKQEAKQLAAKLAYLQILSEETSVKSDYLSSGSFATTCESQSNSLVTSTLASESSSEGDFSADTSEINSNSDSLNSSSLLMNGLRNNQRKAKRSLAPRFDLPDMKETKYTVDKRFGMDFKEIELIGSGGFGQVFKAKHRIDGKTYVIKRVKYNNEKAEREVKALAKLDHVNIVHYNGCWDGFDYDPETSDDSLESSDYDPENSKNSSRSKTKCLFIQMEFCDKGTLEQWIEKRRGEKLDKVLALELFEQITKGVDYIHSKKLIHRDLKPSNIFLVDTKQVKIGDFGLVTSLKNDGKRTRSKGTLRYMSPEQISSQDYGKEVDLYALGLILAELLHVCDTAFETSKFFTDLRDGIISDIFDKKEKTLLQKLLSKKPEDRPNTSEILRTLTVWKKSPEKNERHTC
Sequence of Mitogen-activated protein kinase kinase kinase 10 (Homo sapiens) (Q02779 whole entry, looked up): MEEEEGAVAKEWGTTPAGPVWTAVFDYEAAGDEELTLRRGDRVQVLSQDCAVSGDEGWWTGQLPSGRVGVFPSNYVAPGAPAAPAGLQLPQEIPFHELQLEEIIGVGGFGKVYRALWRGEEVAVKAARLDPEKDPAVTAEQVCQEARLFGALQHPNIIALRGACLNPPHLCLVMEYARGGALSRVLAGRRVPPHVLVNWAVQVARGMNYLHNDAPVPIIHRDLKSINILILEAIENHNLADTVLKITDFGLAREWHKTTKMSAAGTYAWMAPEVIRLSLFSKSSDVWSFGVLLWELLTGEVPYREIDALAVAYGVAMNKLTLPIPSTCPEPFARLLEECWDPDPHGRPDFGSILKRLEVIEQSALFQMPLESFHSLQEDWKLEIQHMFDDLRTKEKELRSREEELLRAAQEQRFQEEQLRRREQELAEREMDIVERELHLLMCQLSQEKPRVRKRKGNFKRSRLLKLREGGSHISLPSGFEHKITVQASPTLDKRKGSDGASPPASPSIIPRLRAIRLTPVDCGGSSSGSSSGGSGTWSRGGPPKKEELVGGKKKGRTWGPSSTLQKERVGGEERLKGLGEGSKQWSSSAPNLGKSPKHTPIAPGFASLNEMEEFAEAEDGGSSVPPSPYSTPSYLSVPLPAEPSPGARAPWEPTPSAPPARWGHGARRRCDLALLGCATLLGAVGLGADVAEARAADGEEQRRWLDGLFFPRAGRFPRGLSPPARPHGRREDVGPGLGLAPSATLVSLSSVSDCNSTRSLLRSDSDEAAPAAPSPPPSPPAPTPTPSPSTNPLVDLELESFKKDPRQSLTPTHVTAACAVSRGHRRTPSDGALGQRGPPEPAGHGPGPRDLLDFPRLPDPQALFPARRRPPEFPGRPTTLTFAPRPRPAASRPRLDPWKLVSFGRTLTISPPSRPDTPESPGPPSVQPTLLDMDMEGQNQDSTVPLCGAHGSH
Sequence of Ribosomal protein S6 kinase alpha-4 (Homo sapiens) (O75676 whole entry, looked up): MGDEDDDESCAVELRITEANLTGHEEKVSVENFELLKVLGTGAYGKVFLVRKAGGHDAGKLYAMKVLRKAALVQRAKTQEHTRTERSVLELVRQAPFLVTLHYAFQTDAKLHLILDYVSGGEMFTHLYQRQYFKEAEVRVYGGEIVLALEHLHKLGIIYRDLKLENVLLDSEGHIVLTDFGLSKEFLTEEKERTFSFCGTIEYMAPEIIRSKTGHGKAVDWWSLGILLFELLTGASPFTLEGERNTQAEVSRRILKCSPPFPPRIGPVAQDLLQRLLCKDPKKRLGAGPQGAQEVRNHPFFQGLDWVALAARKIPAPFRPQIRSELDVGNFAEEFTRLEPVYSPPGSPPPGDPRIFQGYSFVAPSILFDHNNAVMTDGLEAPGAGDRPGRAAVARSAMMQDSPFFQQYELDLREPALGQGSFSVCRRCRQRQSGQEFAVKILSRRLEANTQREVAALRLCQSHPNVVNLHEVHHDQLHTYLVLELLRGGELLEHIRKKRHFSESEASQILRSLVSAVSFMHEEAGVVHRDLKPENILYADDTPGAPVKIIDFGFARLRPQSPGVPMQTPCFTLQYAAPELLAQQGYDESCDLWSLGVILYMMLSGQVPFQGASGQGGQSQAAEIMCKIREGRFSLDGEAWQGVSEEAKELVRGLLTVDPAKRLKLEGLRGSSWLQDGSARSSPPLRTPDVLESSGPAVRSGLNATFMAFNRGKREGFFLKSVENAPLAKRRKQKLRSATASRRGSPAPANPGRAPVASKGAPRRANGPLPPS
Sequence of Tyrosine-protein kinase JAK1 (Homo sapiens) (P23458 whole entry): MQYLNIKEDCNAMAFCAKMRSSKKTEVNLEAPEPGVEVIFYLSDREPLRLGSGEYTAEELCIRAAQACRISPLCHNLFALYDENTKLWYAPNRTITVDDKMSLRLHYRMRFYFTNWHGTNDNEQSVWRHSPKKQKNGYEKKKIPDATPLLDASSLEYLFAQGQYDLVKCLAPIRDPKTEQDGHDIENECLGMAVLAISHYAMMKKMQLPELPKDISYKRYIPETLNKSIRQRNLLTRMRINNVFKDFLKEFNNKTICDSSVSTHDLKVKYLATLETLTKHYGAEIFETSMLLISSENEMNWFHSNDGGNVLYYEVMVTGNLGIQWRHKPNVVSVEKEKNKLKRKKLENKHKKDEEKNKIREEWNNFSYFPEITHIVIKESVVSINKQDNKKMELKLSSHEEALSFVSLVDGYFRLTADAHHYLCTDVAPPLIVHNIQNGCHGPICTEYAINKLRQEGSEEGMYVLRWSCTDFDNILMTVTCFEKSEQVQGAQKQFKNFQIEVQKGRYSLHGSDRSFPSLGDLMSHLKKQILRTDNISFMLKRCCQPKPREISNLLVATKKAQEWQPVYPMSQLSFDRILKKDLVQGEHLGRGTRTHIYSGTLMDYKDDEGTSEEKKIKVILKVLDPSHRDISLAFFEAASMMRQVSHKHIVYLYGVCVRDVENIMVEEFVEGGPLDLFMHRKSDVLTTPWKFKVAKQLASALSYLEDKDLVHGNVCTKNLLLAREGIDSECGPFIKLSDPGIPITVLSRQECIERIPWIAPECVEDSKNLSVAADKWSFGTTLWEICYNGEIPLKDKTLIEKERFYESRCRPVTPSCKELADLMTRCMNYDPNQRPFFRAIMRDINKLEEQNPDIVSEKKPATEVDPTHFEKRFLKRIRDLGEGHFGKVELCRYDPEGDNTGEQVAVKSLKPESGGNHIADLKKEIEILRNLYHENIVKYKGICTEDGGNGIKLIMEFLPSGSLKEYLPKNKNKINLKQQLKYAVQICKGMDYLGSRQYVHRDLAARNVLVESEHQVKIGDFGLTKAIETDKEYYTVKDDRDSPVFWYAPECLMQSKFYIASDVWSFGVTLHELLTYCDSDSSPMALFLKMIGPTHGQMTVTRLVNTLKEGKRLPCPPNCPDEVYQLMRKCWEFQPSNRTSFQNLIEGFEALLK
Sequence of 3-phosphoinositide-dependent protein kinase 1 (Homo sapiens) (O15530 whole entry, looked up): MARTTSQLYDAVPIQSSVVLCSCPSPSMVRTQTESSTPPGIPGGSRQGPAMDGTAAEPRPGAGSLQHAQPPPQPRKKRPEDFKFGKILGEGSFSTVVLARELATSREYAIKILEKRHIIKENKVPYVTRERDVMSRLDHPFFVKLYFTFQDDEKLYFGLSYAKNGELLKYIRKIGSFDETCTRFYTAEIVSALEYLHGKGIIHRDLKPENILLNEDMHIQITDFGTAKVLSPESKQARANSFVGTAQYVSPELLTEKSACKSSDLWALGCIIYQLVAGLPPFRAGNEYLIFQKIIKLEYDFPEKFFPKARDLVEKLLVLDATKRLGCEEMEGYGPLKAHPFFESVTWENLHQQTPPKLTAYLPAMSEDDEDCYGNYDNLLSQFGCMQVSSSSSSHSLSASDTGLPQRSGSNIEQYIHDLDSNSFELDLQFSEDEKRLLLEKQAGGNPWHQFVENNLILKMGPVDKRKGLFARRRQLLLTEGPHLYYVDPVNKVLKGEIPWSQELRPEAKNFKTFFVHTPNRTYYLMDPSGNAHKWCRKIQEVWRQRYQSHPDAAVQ
Sequence of 5'-AMP-activated protein kinase catalytic subunit alpha-1 (Homo sapiens) (Q13131 whole entry, looked up): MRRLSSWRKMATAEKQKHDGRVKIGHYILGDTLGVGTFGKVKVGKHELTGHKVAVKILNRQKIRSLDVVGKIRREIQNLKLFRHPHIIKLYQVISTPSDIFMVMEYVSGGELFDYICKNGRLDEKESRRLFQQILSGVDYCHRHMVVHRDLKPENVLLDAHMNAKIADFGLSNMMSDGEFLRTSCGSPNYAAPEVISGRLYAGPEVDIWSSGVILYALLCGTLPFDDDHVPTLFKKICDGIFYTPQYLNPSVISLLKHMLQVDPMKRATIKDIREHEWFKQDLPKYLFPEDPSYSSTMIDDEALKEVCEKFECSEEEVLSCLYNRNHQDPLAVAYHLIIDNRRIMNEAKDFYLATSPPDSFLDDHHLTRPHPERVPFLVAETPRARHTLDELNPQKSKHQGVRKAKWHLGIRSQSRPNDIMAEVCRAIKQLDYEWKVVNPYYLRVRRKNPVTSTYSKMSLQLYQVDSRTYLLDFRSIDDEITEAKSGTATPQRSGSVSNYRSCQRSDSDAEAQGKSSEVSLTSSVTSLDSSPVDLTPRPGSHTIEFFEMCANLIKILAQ

Molecule `O=C(N[C@@H](C1CC1)C(F)(F)F)c1cc(-c2cnn3cc(-c4ccc(F)cc4)cnc23)cs1` has an inhibition [1] of 0%, an inhibition [2] of 0% and a fold change (FC) [3] of 0.07. The fold change (FC) [4] was 0, the fold change (FC) [5] was 0 and the fold change (FC) [6] was 0. For the same molecule, the fold change (FC) [7] was 0.11 and the inhibition [8] was 5%.
In the case of `CNC(=O)c1ccccc1Oc1nc(Nc2cc(OC)c(OC)c(OC)c2)ncc1Br`, the fold change (FC) [9] is reported as 0.08 and the inhibition [10] is reported as 39%.
For `CC(C)[C@H](NC(=O)c1cc(-c2cnn3cc(-c4ccc(OCCN5CCCCC5)cc4)cnc23)cs1)C(F)(F)F`, the inhibition [11] was 0%, the fold change (FC) [12] was 0.14 and the fold change (FC) [13] was 0.02. It also gave a fold change (FC) [14] of 0.07, an inhibition [15] of 12% and an inhibition [16] of 0%.
